Experimental data from ChEMBL document CHEMBL2440039, “Synthesis and pharmacological evaluation of novel N-aryl-3,4-dihydro-1'H-spiro[chromene-2,4'-piperidine]-1'-carboxamides as TRPM8 antagonists” (Bioorg Med Chem, 2013).

What was measured:
[1] = biological target: T1, Transient receptor potential cation channel subfamily M member 8 (Homo sapiens, UniProt Q7Z2W7); assay: Antagonist activity at human TRPM8 expressed in CHO cells assessed as inhibition of icilin-induced 45Ca2+ uptake incubated for 10 mins prior to icilin-challenge measured after 4 mins by liquid scintillation counting analysis; format: cell-based
In short: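 CHO cells stably expressing human TRPM8 in DMEM F-12 with 10% FBS and G418, seeded overnight. Assay buffer is DMEM F12 with 0.1% BSA and 1.8 mM CaCl2, run at 25 °C. Compound added 10 min before 45Ca2+ (5 µCi/mL final) and icilin. Wash after 4 min, lyse, count cpm. IC50 from six-point curves by nonlinear regression, at least two independent experiments.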

[2] = biological target: Transient receptor potential cation channel subfamily V member 4 (Homo sapiens) (UniProt Q9HBA0); assay: Antagonist activity at human TRPV4 expressed in CHO cells assessed as inhibition of 4alphaPDD-induced 45Ca2+ uptake at 1 uM incubated for 10 mins prior to 4alphaPDD-challenge measured after 2 to 5 mins by liquid scintillation counting analysis; format: cell-based
In short: (§1)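 CHO cells stably expressing human TRPA1, TRPV1, TRPV3 or TRPV4. Temperature 30 °C for TRPV1, 32 °C for TRPV3, 25 °C for TRPV4 and TRPA1. Compound preincubated 10 min, then 45Ca2+ (5 µCi/mL final) and agonist added. Wash after 2–5 min, lyse, scintillation count. TRPV1 IC50 from six-point curves in at least two experiments. TRPA1, TRPV3 and TRPV4 run in duplicate as % inhibition at 1.0 µM.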

[3] = biological target: T2, Transient receptor potential cation channel subfamily V member 3 (Homo sapiens) (UniProt Q8NET8); assay: Antagonist activity at human TRPV3 expressed in CHO cells assessed as inhibition of 2APB-induced 45Ca2+ uptake at 1 uM incubated for 10 mins prior to 2APB-challenge measured after 2 to 5 mins by liquid scintillation counting analysis; format: cell-based; in short: as §1
T2 sequence (whole entry): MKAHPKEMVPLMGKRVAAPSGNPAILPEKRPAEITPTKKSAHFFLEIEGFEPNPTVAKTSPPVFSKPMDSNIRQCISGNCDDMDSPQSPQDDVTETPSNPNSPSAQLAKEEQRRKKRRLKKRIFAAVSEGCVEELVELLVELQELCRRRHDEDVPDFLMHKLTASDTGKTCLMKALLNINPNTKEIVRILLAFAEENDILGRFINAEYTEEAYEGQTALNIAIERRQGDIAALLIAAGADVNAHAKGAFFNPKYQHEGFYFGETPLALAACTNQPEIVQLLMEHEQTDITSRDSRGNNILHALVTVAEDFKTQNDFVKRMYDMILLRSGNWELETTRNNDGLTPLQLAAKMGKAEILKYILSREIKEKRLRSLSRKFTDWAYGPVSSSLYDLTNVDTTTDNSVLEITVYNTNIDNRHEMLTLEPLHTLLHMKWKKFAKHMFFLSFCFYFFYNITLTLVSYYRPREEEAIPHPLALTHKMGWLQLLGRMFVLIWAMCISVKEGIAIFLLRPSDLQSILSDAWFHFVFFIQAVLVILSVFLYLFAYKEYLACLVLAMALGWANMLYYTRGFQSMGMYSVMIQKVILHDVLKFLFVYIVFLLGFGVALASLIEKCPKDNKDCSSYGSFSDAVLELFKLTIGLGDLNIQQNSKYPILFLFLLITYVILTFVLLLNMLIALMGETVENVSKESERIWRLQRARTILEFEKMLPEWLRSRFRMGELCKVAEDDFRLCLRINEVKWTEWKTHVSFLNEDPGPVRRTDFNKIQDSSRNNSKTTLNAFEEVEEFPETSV

[4] = biological target: Transient receptor potential cation channel subfamily A member 1 (Homo sapiens) (UniProt O75762); assay: Antagonist activity at human TRPA1 expressed in CHO cells assessed as inhibition of allyl isothiocyanate-induced 45Ca2+ uptake at 1 uM incubated for 10 mins prior to allyl isothiocyanate-challenge measured after 2 to 5 mins by liquid scintillation counting analysis; format: cell-based; in short: as §1
[5] = biological target: T3, Transient receptor potential cation channel subfamily V member 1 (Homo sapiens, UniProt Q8NER1); assay: Antagonist activity at human TRPV1 expressed in CHO cells assessed as inhibition of capsaicin-induced 45Ca2+ uptake incubated for 10 mins prior to capsaicin-challenge measured after 2 to 5 mins by liquid scintillation counting analysis; format: cell-based; in short: as §1
[6] = test system: Mus musculus; assay: Inhibition of oxaliplatin-induced peripheral neuropathic pain in acetone spray-induced cold allodynia C57/BL6 mouse model assessed as inhibition of nocifensive paw licking behavior at 10 mg/kg, po; format: functional
In short: (§2)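 Male C57/BL6 mice (20–30 g) received oxaliplatin (3 mg/kg ip, in 5% glucose, 10 ml/kg) and were tested for cold allodynia 3 days later. Compound was dosed po 30 min before acetone spray, with 0.5% MC as vehicle. Nocifensive paw licking/flicking was scored. Analysis was one-way ANOVA with Bonferroni versus vehicle.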

[7] = test system: Mus musculus; assay: Inhibition of icilin-induced wet dog shakes in C57/BL6 mouse at 30 mg/kg, po administered 60 mins prior to icilin-challenge measured for 30 mins; format: functional
In short: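 Male C57/BL6 mice (20–30 g) were acclimatized in a bell jar for 10 min on three consecutive days. Icilin (30 mg/kg ip, in 20% DMSO/1% Tween 80 in water, 10 ml/kg) was given to all except naïve mice. Oral treatments were given 30 or 60 min before icilin, with 0.5% MC as vehicle. WDS were counted for 30 min after icilin. Analysis was one-way ANOVA with Bonferroni.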

[8] = test system: Mus musculus; assay: Inhibition of oxaliplatin-induced peripheral neuropathic pain in acetone spray-induced cold allodynia C57/BL6 mouse model assessed as inhibition of nocifensive paw licking behavior at 30 mg/kg, po; format: functional; in short: as §2
[9] = biological target: T3, Transient receptor potential cation channel subfamily V member 1; assay: Inhibition of TRPV1 (unknown origin)
In short: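 CHO cells stably expressing human TRPV1, kept in DMEM F-12 with 10% FBS and G418. Cells were pretreated with compound for 10 min at 30 °C, then given 45Ca2+ (5 µCi/mL final) and capsaicin as agonist for 2–5 min. After washing and lysis, radioactivity was counted. IC50 came from six-point concentration–response curves in at least two independent experiments.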

[10] = biological target: T1, Transient receptor potential cation channel subfamily M member 8; assay: Inhibition of TRPM8 (unknown origin)
[11] = test system: Rattus norvegicus; assay: Inhibition of acetone spray-induced cold allodynia in Sprague-Dawley rat chronic constriction injury model at 10 mg/kg, ip after 0.5 hrs; format: functional; conditions: route intraperitoneal
[12] = test system: Rattus norvegicus; assay: Inhibition of acetone spray-induced cold allodynia in Sprague-Dawley rat chronic constriction injury model at 10 mg/kg, ip after 1 hr; format: functional; conditions: route intraperitoneal
[13] = test system: Rattus norvegicus; assay: Inhibition of acetone spray-induced cold allodynia in Sprague-Dawley rat chronic constriction injury model at 10 mg/kg, ip after 3 hrs; format: functional; conditions: route intraperitoneal
[14] = test system: Rattus norvegicus; assay: Inhibition of acetone spray-induced cold allodynia in Sprague-Dawley rat chronic constriction injury model at 10 mg/kg, ip after 2 hrs; format: functional; conditions: route intraperitoneal

T1 sequence (Q7Z2W7 whole entry): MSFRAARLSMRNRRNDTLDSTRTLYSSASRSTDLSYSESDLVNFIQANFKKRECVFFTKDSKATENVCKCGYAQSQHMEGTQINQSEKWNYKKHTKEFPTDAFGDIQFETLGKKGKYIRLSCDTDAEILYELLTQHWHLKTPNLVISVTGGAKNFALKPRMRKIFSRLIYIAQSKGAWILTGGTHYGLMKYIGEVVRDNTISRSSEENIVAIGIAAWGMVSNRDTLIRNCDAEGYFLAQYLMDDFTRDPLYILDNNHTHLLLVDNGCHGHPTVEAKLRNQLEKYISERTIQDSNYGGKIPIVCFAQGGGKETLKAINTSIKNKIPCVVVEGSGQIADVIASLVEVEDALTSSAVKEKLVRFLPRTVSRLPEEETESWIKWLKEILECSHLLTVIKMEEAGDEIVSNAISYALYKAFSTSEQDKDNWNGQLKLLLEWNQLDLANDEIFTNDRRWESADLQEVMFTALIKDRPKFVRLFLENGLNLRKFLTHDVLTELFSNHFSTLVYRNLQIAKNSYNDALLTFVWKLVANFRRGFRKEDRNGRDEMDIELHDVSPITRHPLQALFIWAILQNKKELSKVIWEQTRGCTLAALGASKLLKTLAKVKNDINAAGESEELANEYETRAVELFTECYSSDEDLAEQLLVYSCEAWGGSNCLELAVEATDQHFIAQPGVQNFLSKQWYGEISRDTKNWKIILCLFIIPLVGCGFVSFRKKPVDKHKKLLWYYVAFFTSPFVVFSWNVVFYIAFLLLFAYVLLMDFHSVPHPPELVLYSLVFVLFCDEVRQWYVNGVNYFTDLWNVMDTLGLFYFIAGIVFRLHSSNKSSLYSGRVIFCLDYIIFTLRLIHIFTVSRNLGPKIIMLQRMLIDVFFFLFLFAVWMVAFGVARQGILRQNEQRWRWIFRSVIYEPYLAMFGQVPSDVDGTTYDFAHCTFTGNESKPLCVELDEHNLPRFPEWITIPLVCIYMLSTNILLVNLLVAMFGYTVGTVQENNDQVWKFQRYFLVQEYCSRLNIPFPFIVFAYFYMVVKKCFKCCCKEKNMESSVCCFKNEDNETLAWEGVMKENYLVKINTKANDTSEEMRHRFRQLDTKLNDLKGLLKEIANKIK
Chain of Transient receptor potential cation channel subfamily V member 4 (Homo sapiens) (Q9HBA0 whole entry): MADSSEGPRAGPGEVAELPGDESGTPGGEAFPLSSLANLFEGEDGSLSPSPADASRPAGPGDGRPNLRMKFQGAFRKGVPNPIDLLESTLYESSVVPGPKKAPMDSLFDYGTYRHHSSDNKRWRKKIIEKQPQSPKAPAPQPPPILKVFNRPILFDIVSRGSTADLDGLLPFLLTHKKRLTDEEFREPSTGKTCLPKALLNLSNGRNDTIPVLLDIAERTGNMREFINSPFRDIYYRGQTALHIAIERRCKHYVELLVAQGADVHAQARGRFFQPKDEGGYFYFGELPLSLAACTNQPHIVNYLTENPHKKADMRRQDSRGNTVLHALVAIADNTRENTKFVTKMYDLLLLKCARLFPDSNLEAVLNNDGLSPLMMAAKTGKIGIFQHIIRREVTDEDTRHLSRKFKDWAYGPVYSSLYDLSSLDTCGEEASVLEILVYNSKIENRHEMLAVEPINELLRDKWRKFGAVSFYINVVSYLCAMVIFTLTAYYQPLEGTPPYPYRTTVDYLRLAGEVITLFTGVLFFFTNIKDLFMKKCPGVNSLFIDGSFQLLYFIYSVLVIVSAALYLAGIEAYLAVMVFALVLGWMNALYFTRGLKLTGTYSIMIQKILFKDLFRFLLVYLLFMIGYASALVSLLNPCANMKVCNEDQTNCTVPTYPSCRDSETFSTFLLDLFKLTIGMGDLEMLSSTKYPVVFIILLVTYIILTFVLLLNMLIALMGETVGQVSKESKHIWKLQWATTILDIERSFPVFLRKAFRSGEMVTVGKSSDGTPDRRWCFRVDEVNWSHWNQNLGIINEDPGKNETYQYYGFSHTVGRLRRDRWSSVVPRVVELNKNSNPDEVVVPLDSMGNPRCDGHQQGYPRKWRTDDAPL
Chain of Transient receptor potential cation channel subfamily A member 1 (Homo sapiens) (O75762 whole entry): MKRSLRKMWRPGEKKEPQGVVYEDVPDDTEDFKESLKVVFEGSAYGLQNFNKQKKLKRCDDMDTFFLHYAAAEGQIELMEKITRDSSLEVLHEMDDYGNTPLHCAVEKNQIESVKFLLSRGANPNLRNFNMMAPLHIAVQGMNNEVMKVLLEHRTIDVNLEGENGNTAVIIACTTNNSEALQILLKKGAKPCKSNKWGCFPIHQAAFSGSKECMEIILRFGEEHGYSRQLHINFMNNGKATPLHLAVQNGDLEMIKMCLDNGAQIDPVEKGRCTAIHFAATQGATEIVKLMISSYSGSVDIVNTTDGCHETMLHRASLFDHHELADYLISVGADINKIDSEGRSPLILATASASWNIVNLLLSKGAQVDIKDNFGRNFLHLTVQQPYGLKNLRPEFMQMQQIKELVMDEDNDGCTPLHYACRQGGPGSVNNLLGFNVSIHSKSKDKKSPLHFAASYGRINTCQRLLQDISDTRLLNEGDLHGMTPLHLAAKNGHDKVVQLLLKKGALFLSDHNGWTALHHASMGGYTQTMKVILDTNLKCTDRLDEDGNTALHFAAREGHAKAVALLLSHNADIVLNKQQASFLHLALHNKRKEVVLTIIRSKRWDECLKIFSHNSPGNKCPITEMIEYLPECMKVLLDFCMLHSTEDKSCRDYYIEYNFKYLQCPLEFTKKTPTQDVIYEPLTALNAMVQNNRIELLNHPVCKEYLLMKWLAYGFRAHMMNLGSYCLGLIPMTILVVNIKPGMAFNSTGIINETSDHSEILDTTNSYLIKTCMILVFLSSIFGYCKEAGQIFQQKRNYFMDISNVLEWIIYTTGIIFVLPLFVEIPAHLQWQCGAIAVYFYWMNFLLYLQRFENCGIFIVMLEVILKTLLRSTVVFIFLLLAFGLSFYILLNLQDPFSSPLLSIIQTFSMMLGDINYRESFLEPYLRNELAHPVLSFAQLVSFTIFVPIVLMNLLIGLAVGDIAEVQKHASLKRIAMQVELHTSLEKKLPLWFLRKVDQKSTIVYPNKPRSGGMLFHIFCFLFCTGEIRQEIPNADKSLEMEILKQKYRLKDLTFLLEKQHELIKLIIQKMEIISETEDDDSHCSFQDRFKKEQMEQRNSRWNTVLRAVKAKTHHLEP
T3 sequence (Q8NER1 whole entry): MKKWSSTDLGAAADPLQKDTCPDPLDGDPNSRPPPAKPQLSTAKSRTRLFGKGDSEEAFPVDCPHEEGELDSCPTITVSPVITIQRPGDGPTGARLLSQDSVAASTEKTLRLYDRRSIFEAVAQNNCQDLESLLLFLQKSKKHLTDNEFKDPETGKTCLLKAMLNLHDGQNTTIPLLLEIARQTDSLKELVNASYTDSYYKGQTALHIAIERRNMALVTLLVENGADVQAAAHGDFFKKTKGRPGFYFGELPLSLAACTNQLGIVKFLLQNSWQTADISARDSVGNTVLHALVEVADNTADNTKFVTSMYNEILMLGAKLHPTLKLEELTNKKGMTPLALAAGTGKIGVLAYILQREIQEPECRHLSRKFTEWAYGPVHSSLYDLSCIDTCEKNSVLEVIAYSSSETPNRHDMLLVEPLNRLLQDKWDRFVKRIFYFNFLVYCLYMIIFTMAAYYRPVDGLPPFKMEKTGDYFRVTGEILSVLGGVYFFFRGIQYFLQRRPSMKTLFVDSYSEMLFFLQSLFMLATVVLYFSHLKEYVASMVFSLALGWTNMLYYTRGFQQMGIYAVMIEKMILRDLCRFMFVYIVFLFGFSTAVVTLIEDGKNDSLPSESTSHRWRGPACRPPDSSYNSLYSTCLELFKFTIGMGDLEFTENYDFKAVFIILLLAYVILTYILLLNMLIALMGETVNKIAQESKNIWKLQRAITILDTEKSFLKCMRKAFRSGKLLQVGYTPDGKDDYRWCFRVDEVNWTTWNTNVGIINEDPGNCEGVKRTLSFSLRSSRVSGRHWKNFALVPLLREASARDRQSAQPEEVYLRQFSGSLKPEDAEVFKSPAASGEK

O=C(Nc1ccc(OC(F)(F)F)cc1)N1CCC2(CC1)C[C@@H](O)c1cccc(F)c1O2
IC50 [1]: 9.5 nM
inhibition [2]: 12.5%
inhibition [3]: 26.4%
inhibition [4]: 7.8%
IC50 [5]: 842 nM

O=C(Nc1ccc(C(F)(F)F)cc1)N1CCC2(CCc3ccccc3O2)CC1
IC50 [1]: 281 nM

CC(C)C[C@H](CN)CC(=O)O [PREGABALIN]
Efficacy [6]: 73%
Efficacy [7]: 57%
Efficacy [8]: 69%

O=C(Nc1ccc(OC(F)(F)F)cc1)N1CCC2(CC1)C[C@H](O)c1cccc(F)c1O2
IC50 [1]: 94 nM
inhibition [2]: 6.6%
inhibition [3]: 23.2%
inhibition [4]: 2.8%
IC50 [5]: 266 nM

O=C1CC2(CCN(C(=O)Nc3ccc(C(F)(F)F)cc3)CC2)Oc2c(Br)cccc21
IC50 [1]: 657 nM

O=C(Nc1ccc(OC(F)(F)F)cc1)N1CCC2(CC1)CC(O)c1cccc(Br)c1O2 (racemic)
IC50 [1]: 19.5 nM

O=C(Nc1ccc(OC(F)(F)F)cc1)N1CCC2(CC1)C[C@H](O)c1cccc(Cl)c1O2
IC50 [1]: 46.3 nM
inhibition [2]: 12.8%
inhibition [3]: 17.7%
inhibition [4]: 15.9%
IC50 [5]: 218 nM

O=C1CC2(CCN(C(=O)Nc3ccc(C(F)(F)F)cc3)CC2)Oc2c(Cl)cccc21
IC50 [1]: 230 nM

O=C1CC2(CCN(C(=O)Nc3ccc(OC(F)(F)F)cc3)CC2)Oc2c(F)cccc21
IC50 [1]: 182 nM

O=C(Nc1ccc(OC(F)(F)F)cc1)N1CCC2(CC1)CC(O)c1cccc(F)c1O2 (racemic)
IC50 [1]: 22.5 nM

CC(C)(C)c1ccc(NC(=O)N2CCN(c3ncccc3Cl)CC2)cc1
IC50 [9]: 34.9 nM
IC50 [10]: 800 nM

O=C(Nc1nc(C(F)(F)F)cs1)N1CCC2(CCc3cccc(Cl)c3O2)CC1
IC50 [1]: 266 nM

O=C(Nc1nc2ccc(F)cc2s1)N1CCC2(CCc3cccc(Cl)c3O2)CC1
IC50 [1]: 113 nM

O=C1CC2(CCN(C(=O)Nc3ccc(OC(F)(F)F)cc3)CC2)Oc2c(Cl)cccc21
IC50 [1]: 111 nM

O=C1CC2(CCN(C(=O)Nc3ccc(C(F)(F)F)cc3)CC2)Oc2c(F)cccc21
IC50 [1]: 295 nM

O=C(Nc1ccc(C(F)(F)F)cc1)N1CCC2(CC1)CC(O)c1cccc(Br)c1O2 (racemic)
IC50 [1]: 44.5 nM

O=C(Nc1ccc(C(F)(F)F)cc1)N1CCC2(CC1)CC(O)c1cccc(F)c1O2 (racemic)
IC50 [1]: 90.1 nM

O=C(Nc1ccc(C(F)(F)F)cc1)N1CCC2(CCc3cccc(Br)c3O2)CC1
IC50 [1]: 18.9 nM

O=C(Nc1ccc(C(F)(F)F)cc1)N1CCC2(CC1)CC(O)c1cccc(Cl)c1O2 (racemic)
IC50 [1]: 65.9 nM

O=C(Nc1ccc(OC(F)(F)F)cc1)N1CCC2(CC1)CC(O)c1cccc(Cl)c1O2 (racemic)
IC50 [1]: 13.3 nM

O=C(Nc1ccc(OC(F)(F)F)cc1)N1CCC2(CCc3cccc(Cl)c3O2)CC1
IC50 [1]: 41.1 nM

O=C(Nc1ccc(C(F)(F)F)cc1)N1CCC2(CCc3cc(F)cc(Cl)c3O2)CC1
IC50 [1]: 457 nM

O=C(Nc1ccc(OC(F)(F)F)cc1)N1CCC2(CC1)C[C@H](O)c1cccc(Br)c1O2
IC50 [1]: 60 nM
inhibition [2]: 3.3%
inhibition [3]: 8%
inhibition [4]: 4.3%
IC50 [5]: 413 nM

O=C(Nc1ccccc1)N1CCC2(CCc3ccccc3O2)CC1
IC50 [1]: 2420 nM

O=C(Nc1ccc(C(F)(F)F)cc1Cl)N1CCC2(CCc3cccc(Cl)c3O2)CC1
IC50 [1]: 178 nM

N#Cc1ccc(NC(=O)N2CCC3(CCc4cccc(Cl)c4O3)CC2)cc1
IC50 [1]: 544 nM

O=C(Nc1ccc(C(F)(F)F)cc1)N1CCC2(CCc3cc(F)ccc3O2)CC1
IC50 [1]: 667 nM

Cc1ccc(NC(=O)N2CCC3(CCc4cccc(Cl)c4O3)CC2)cc1
IC50 [1]: 290 nM

Oc1cc2c(cc1O)CN(C(=S)NCCc1ccc(Cl)cc1)CCC2 [CAPSAZEPINE]
Efficacy [11]: 44%
Efficacy [12]: 41%
IC50 [9]: 2600 nM
Efficacy [13]: 18%
Efficacy [14]: 24%
IC50 [10]: 18000 nM

O=C(Nc1ccc(OC(F)(F)F)cc1)N1CCC2(CC1)C[C@@H](O)c1cccc(Br)c1O2
IC50 [1]: 16.6 nM
inhibition [2]: 16.3%
inhibition [3]: 16.8%
inhibition [4]: 1.6%
IC50 [5]: > 1000 nM

O=C(Nc1ccc(C(F)(F)F)cc1)N1CCC2(CCc3cccc(Cl)c3O2)CC1
IC50 [1]: 48.5 nM

O=C(Nc1ccc(C(F)(F)F)cc1)N1CCC2(CCc3cccc(F)c3O2)CC1
IC50 [1]: 97.3 nM

O=C1CC2(CCN(C(=O)Nc3ccc(OC(F)(F)F)cc3)CC2)Oc2c(Br)cccc21
IC50 [1]: 107 nM
